Laboratory results published in article PMC3374645 (European Journal of Pharmaceutical Sciences, 2012).
In brackets after ≈: the same amount, converted by molar mass. Like-named read-outs stand apart in the source and are kept apart here.

Experiments:
[1] = comparison value, no reference given; cited from earlier work
[2] = 2008, cited from earlier work
[3] = Parallel artificial membrane permeability assay; type: in vitro ADME; details: PAMPA, pH 7.4, 4 h
[4] = system: Caco-2 monolayers; assay: Bidirectional permeability in Caco-2 monolayers; type: in vitro ADME
[5] = Simultaneous three-compartment model fit of i.v. and oral data; type: in vivo, Sprague–Dawley rats; details: rat
Method in brief: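 Pooled i.v. (5.0 mg/kg) and oral (20, 40, 60 mg/kg gavage) rat plasma data were fitted simultaneously by generalized least squares with variance error models. The structural model had three compartments with combined zero-order/Michaelis–Menten limited systemic uptake. Models were discriminated by goodness-of-fit plots, residuals, SE, CV%, CI95% and lowest AIC.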

[6] = Noncompartmental pharmacokinetics after oral administration; type: in vivo, Sprague–Dawley rats; details: rat
Method in brief: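 Male Sprague–Dawley rats (240–350 g, n = 5/group) were fasted overnight and gavaged with 2% (w/v) test compound in ethanol/TPGS/water. Tail-vein plasma was sampled predose and 0.25–24 h, precipitated with acetonitrile, and run on C18 HPLC at 242 nm (nimesulide internal standard; 0.05–8.00 μg/mL calibration). Per-rat SHAM analysis used log-trapezoidal AUC, with CL = Dose/AUC.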

[7] = Three-compartment model fit after i.v. administration; type: in vivo, Sprague–Dawley rats; details: rat, i.v. 5.0 mg/kg
Method in brief: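 Rats received a tail-vein injection of 5.0 mg/kg in ethanol/TPGS/water vehicle. Plasma was taken from 0.017 to 24 h and assayed by HPLC. Concentration–time data were fitted by generalized least squares to three-compartment mass-balance differential equations, seeded with noncompartmental estimates. Parameters are reported with CV%; Vss was taken as the sum of the compartment volumes.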

[8] = Partition coefficient in octanol:water system; type: physicochemical; details: pH 7.0
Method in brief: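 Test compound (1.0 mg) was added to 4.0 mL of a 1:1 octanol:water mixture at pH 7.0 and shaken vigorously for 30 min. Phases were separated by centrifugation, passed through 0.1 µm filters and quantified by reverse-phase C18 HPLC (90% acetonitrile, 242 nm).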

[9] = Saturation solubility, shake-flask in buffers, HPLC; type: physicochemical
Method in brief: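 Shake-flask method: excess test compound was placed in 1.0 mL citrate, HEPES or phosphate buffer at pH 2.0–8.0 and shaken 24 h at 25.0 ± 0.1 °C, 1500 rpm. Suspensions then stood unshaken overnight before centrifugation. Supernatants were filtered (0.1 µm) and measured by reverse-phase C18 HPLC at 242 nm.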

In the case of `c1ccc2c(Cc3c[nH]c4ccccc34)c[nH]c2c1` [DIM, 3,3′-diindolylmethane], the “Log K0/w” value [1] is listed as “≈ 4.0”, the Cmax ([2]; single 100 mg dose ref Reed et al.) is listed as 32 ng/mL and the Cmax ([2]; single 200 mg dose ref Reed et al.) is listed as 104 ng/mL. The Cmax ([2]; single 300 mg dose ref Reed et al.) was 108 ng/mL.
For `c1ccc(-c2ccc(C(c3c[nH]c4ccccc34)c3c[nH]c4ccccc34)cc2)cc1` [DIM-P, DIM-C-pPhC6H5], the “donor-to-receptor apparent permeability (Papp)” value ([3]; stirred water layer) was 2.69 ± 0.08 × 10^−6 cm/s, the “donor-to-receptor apparent permeability (Papp)” value ([3]; unstirred water layer) was 0.58 ± 0.07 × 10^−6 cm/s and the “Peff A–B” value ([4]; Caco-2, apical pH 5) was 0.34 ± 0.06 × 10^−6 cm/s. The “Peff B–A” value ([4]; Caco-2, apical pH 5) was 0.53 ± 0.08 × 10^−6 cm/s, the “Peff A–B” value ([4]; Caco-2, apical pH 5.8) was 0.33 ± 0.07 × 10^−6 cm/s and the “Peff B–A” value ([4]; Caco-2, apical pH 5.8) was 0.50 ± 0.06 × 10^−6 cm/s. For the same compound, the “Peff A–B” value ([4]; Caco-2, apical pH 6.8) was 0.35 ± 0.06 × 10^−6 cm/s, the “Peff B–A” value ([4]; Caco-2, apical pH 6.8) was 0.52 ± 0.07 × 10^−6 cm/s and the “average Peff, B–A” value ([4]; Caco-2, basolateral to apical, average) was 0.51 ± 0.09 × 10^−6 cm/s. For the same compound, the “absorptive (A–B) versus secretive (B–A) transport” value ([4]; bidirectional Caco-2, no active efflux) was “nearly unity”, the “Biopharmaceutics Classification System (BCS) class” value ([4]; from low solubility and low permeability) was “Class IV” and the “zero-order absorption site access rate” value ([5]; oral 20 mg/kg) was 14 mg/h/kg. For the same compound, the “zero-order absorption site access rate” value ([5]; oral 40 mg/kg) was 28 mg/h/kg, the “zero-order absorption site access rate” value ([5]; oral 60 mg/kg) was 42 mg/h/kg and the CLC ([5]; simultaneous fit i.v. 5.0 and oral 20, 40, 60 mg/kg) was 0.77 mL/min/kg. The “Abmax (maximum absorption rate at saturation)” value ([5]; simultaneous fit i.v. and oral) was 60.65 µg/min/kg, the CLd1 ([5]; simultaneous fit i.v. and oral) was 0.606 mL/min/kg and the CLd2 ([5]; simultaneous fit i.v. and oral) was 0.319 mL/min/kg. The FBIO ([5]; simultaneous fit i.v. and oral) was 0.126, the “SD50 (amount of drug at the absorption site at 50% saturation)” value ([5]; simultaneous fit i.v. and oral) was 8.6797 mg/kg and the “Tsite (time required for drug to reach absorption site)” value ([5]; simultaneous fit i.v. and oral) was 85.20 min. For the same compound, the V1 ([5]; simultaneous fit i.v. and oral) was 0.64606 L/kg, the V2 ([5]; simultaneous fit i.v. and oral) was 0.0285 L/kg and the VC ([5]; simultaneous fit i.v. and oral) was 0.0139 L/kg. For the same compound, the “AUC0–24h /Dose” value ([6]; oral 20 mg/kg) was 2.28 ± 0.46 (min/L) *10^−3, the “AUMC0–24h” value ([6]; oral 20 mg/kg) was 250.45 ± 62.42 μg × min^2/mL and the “AUMC0–24h/Dose” value ([6]; oral 20 mg/kg) was 0.012 ± 0.003 min^2/mL. The CL ([6]; oral 20 mg/kg) was 0.8652 ± 0.0648 mL/min/kg, the Cmax ([6]; oral 20 mg/kg) was 7210 ± 1190 ng/mL and the Cmax/dose ([6]; oral 20 mg/kg) was 0.36 ± 0.06. For the same compound, the “FBIO (absolute bioavailability)” value ([6]; oral 20 mg/kg) was 0.13 ± 0.03, the MRT ([6]; oral 20 mg/kg) was 5.47 ± 0.64 h and the “Terminal t1/2” value ([6]; oral 20 mg/kg) was 6.91 ± 3.84 h. For the same compound, the Vss ([6]; oral 20 mg/kg) was 0.49979 ± 0.223605 L/kg, the “time of maximum plasma level” value ([6]; oral 20 mg/kg) was 2 h and the “AUMC0–24h” value ([6]; oral 40 mg/kg) was 548.85 ± 207.09 μg × min^2/mL. For the same compound, the “AUMC0–24h/Dose” value ([6]; oral 40 mg/kg) was 0.014 ± 0.005 min^2/mL, the CL ([6]; oral 40 mg/kg) was 0.8315 ± 0.0753 mL/min/kg and the Cmax ([6]; oral 40 mg/kg) was 11270 ± 1040 ng/mL. The Cmax/dose ([6]; oral 40 mg/kg) was 0.28 ± 0.03, the “FBIO (absolute bioavailability)” value ([6]; oral 40 mg/kg) was 0.12 ± 0.03 and the MRT ([6]; oral 40 mg/kg) was 6.29 ± 1.14 h. For the same compound, the “Terminal t1/2” value ([6]; oral 40 mg/kg) was 7.86 ± 3.12 h, the Vss ([6]; oral 40 mg/kg) was 0.54861 ± 0.16478 L/kg and the “time of maximum plasma level” value ([6]; oral 40 mg/kg) was 2 h. For the same compound, the “AUC0–24h /Dose” value ([6]; oral 60 mg/kg) was 2.32 ± 0.46 (min/L) *10^−3, the “AUMC0–24h” value ([6]; oral 60 mg/kg) was 912.16 ± 299.02 μg × min^2/mL and the “AUMC0–24h/Dose” value ([6]; oral 60 mg/kg) was 0.015 ± 0.005 min^2/mL. It also gave a CL ([6]; oral 60 mg/kg) of 0.8397 ± 0.0582 mL/min/kg, a Cmax ([6]; oral 60 mg/kg) of 17860 ± 1620 ng/mL and a Cmax/dose ([6]; oral 60 mg/kg) of 0.30 ± 0.03. For the same compound, the “FBIO (absolute bioavailability)” value ([6]; oral 60 mg/kg) was 0.13 ± 0.03, the MRT ([6]; oral 60 mg/kg) was 6.43 ± 0.81 h and the “Terminal t1/2” value ([6]; oral 60 mg/kg) was 7.60 ± 2.34 h. For the same compound, the Vss ([6]; oral 60 mg/kg) was 0.54239 ± 0.12804 L/kg, the “time of maximum plasma level” value ([6]; oral 60 mg/kg) was 3 h and the absolute bioavailability ([6]; oral, as stated in abstract) was 0.13 ± 0.06. For the same compound, the apparent distributional phase [7] was < 2 h, the VSS ([7]; secondary parameter) was 0.68285 L/kg and the t1/2 ([7]; secondary parameter) was 10.653 h. The CLC ([7]; three compartment model) was 0.74 mL/min/kg, the CLd1 ([7]; three compartment model) was 0.56 mL/min/kg and the CLd2 ([7]; three compartment model) was 0.29 mL/min/kg. It also gave a V1 ([7]; three compartment model) of 0.64098 L/kg, a V2 ([7]; three compartment model) of 0.02822 L/kg and a VC ([7]; three compartment model) of 0.01365 L/kg. The “experimental Log K0/w” value [8] was 6.79 ± 0.12 and ≈ 7.0, the aqueous solubility ([9]; pH 2.0, 25 °C, 24 h shake-flask) was 0.28 ± 0.03 µg/mL (≈ 0.703 µM) and the maximum aqueous solubility ([9]; pH 8.0, 25 °C, 24 h shake-flask) was 0.73 ± 0.09 µg/mL. For the same compound, the overall solubility ([9]; pH range 2–8) was “less than 1.0 μg/mL”.
In the case of Lucifer Yellow [reference compound], the “mean permeability of paracellular control” value ([4]; Caco-2 monolayer integrity control) was < 0.15 ×10⁻⁶ cm/s.
